Screens deposited in PubChem BioAssay by The Scripps Research Institute Molecular Screening Center.
PAFAH1B3 inh = blocks human PAF acetylhydrolase 1B catalytic subunit 3; actives 0.28% (n = 340,000); recombinant PAFAH1B3, FP-rhodamine probe, fluorescence polarization; Q15102; inhibition, % at 3.39 µM; AID 492972;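 active = inhibition above the screen-wide average of all tested compounds plus 3 SD, cut at about 25% in these data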
Target sequence (Q15102 whole entry, looked up): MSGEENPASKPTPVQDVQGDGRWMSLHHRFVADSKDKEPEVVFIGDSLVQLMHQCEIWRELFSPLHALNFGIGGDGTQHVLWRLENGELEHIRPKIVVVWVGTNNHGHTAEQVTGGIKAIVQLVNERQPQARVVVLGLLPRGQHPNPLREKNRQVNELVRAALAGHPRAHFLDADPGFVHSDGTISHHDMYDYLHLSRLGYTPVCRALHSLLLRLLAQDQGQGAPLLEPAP
IMP-1 inhibitor = blocks Pseudomonas aeruginosa IMP-1 metallo-beta-lactamase; actives 0.45% (n = 290,000); AID 1556; inhibition, % at 5.6 µM; purified IMP-1, nitrocefin hydrolysis, epi-absorbance fluorescence;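 active = inhibition above the mean plus 3 SD of all compounds in the same screening run, cut at about 4.5% in these data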
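System: purified IMP-1 / Input: IMP-1 dispensed at 0.2 nM / Medium: 50 mM HEPES pH 7.1, 50 µM ZnSO4, 0.05% Brij 35 / Timing: 15 min enzyme–compound preincubation, then 25 min nitrocefin reaction, 25 °C / Technique: plate fluorescence quenching by hydrolysis product, ex 480/em 530 nm / Repeats: singlicate testing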
pPAFAH FP inh = pPAFAH (human) enzyme inhibition; recombinant pPAFAH, FP-rhodamine probe fluorescence polarization; inhibition, % at 3.39 µM; actives 1.5% (n = 330,000);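 active = inhibition above the mean inhibition across the screen plus 3 SD, cut at about 25% in these data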;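 also: inhibitors block binding of the rhodamine activity-based probe so polarization drops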
VIM-2 inh = inhibitors of Pseudomonas aeruginosa VIM-2 metallo-beta-lactamase. actives 0.89% (n = 290,000). AID 1527. purified VIM-2, nitrocefin hydrolysis, epi-absorbance fluorescence. inhibition, % at 5.6 µM;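 active = inhibition above the mean of all tested compounds plus 3 SD, cutoff set per screening run, cut at about 7.5% in these data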;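 also: red hydrolysis product quenches plate fluorescence so inhibitors raise well fluorescence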
PAFAH1B2 FP inh = blocks human PAF acetylhydrolase 1b catalytic subunit 2; P68402; recombinant PAFAH1B2, FP-rhodamine activity probe, fluorescence polarization; inhibition, % at 3.39 µM; actives 1.2% (n = 340,000);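 active = inhibition above the mean of all tested compounds plus 3 SD, cut at about 24% in these data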
Target sequence (P68402 whole entry, looked up): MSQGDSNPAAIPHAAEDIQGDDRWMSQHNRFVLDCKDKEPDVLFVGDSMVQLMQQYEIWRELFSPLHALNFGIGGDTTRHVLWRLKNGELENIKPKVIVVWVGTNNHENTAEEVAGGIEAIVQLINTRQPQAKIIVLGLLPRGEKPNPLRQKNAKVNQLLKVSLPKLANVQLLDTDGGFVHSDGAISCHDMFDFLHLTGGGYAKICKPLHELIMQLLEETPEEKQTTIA
PAFAH2 FP inh = PAFAH2 (human) inhibition; Q99487; inhibition, % at 3.39 µM; recombinant PAFAH2, FP-rhodamine activity probe, fluorescence polarization; AID 492956; actives 0.99% (n = 340,000);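 active = inhibition above the mean over all tested compounds plus 3 SD, cut at about 30% in these data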;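 also: inhibitors block probe labeling of enzyme so polarization drops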
PAFAH2 FP conf = confirmation of human PAFAH2 inhibitors | shares compounds with PAFAH2 FP inh | recombinant PAFAH2, FP-rhodamine activity probe, fluorescence polarization | inhibition, % at 3.39 µM | actives 65% (n = 2,300) | AID 493030;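 active = mean inhibition over three repeats above a set limit taken from the earlier primary screen, cut at about 30% in these data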;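 also: inhibitor blocks binding of rhodamine activity probe so polarization falls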
Hits are given with their value; – = inactive; · = no result given. A selection: hits, their analogues and other compounds. The true share with any hit is near 3.6%.

SMILES	PAFAH1B3 inh	IMP-1 inhibitor	pPAFAH FP inh	VIM-2 inh	PAFAH1B2 FP inh	PAFAH2 FP inh	PAFAH2 FP conf
CN(C)c1cccc(C(=O)OCC(=O)Nc2ccccc2Cl)c1	–	–	–	–	–	54	50
C/C=C/C(=O)OCC(=O)Nc1ccc(SC(F)F)cc1	–	–	–	–	–	56	48
COc1ccccc1C(=O)OCC(=O)Nc1ccccc1OC(F)F	–	–	–	–	–	–	·
N#Cc1ccc(Cl)cc1NC(=O)COC(=O)c1cccc(S(=O)(=O)N2CCOCC2)c1	–	·	–	·	–	46	38
CCOC(=O)c1ccc(S(=O)(=O)N2CC(=O)Nc3ccccc32)cc1	–	–	–	–	–	–	·
COc1ccc(-c2nc3ccc(C)cc3c(=O)o2)cc1OC	–	–	–	–	–	43	42
Cc1ccc(Cl)cc1N1CCN(c2cccc[n+]2C)CC1	–	–	–	–	–	–	·
Cc1ccc(NC(=O)COC(=O)c2cccnc2Cl)cc1S(=O)(=O)N1CCOCC1	–	·	–	·	–	44	38
O=c1cc(C(F)(F)F)nc(SCc2cccc3ccccc23)[nH]1	–	–	–	–	–	51	31
O=Nc1ccc(O)c2ncccc12	–	–	–	–	–	–	·
CNS(=O)(=O)c1cccc(C(=O)OCC(=O)Nc2cc(F)ccc2F)c1	–	–	–	–	–	45	32
O=C(COC(=O)/C=C/c1ccc([N+](=O)[O-])cc1)NC1CCCCC1	–	·	–	·	–	–	·
O=C(COC(=O)C1=COCCO1)Nc1ccccc1	–	–	–	–	–	79	68
O=C(COC(=O)c1ccco1)Nc1cc(S(=O)(=O)N2CCCCC2)ccc1Cl	–	·	–	·	–	55	46
COc1cccc(C(=O)NNC(=O)c2ccc3ccccc3c2O)c1	–	·	–	·	–	–	·
Cc1ccc(NC(=O)COC(=O)C2CC3C=CC2C3)cc1S(=O)(=O)N1CCCCC1 (configuration not stated)	–	–	–	–	–	60	52
O=C(Nc1ccc(F)cc1)c1cc2cc(Cl)ccc2[nH]1	–	–	–	–	–	–	·
Cc1ccc(C(=O)OCC(=O)NCCc2ccc(F)cc2)cc1S(=O)(=O)N1CCOCC1	–	·	–	·	–	47	37
COc1ccccc1CCC(=O)OCC(=O)Nc1cccc(S(=O)(=O)N2CCOCC2)c1	–	·	–	·	–	73	66
Cc1ccc(OCC(=O)N2CC(C)CC(C)C2)c([N+](=O)[O-])n1 (configuration not stated)	–	·	–	·	–	–	·
Cc1cccc(C(=O)OCC(=O)NCc2cccs2)c1	–	–	–	–	–	41	–
O=C(COC(=O)/C=C/c1ccccc1[N+](=O)[O-])Nc1ccc(S(=O)(=O)N2CCOCC2)cc1	–	·	–	·	–	–	·
Cc1ccc(NC(=O)CSc2nc3ncc(Cl)cc3[nH]2)c(C)c1	–	–	–	–	–	–	·
COc1ccccc1CC(=O)OC(C)C(=O)Nc1ccc(S(=O)(=O)N2CCCCC2)cc1 (configuration not stated)	–	·	–	·	–	–	·
O=c1cc(-c2ccccc2)nc2nc(-c3ccco3)[nH]n12	–	–	–	–	–	42	–
SMILES	PAFAH1B3 inh	IMP-1 inhibitor	pPAFAH FP inh	VIM-2 inh	PAFAH1B2 FP inh	PAFAH2 FP inh	PAFAH2 FP conf
CC(C)(C)N(Cc1ccccc1)C(=O)CN1C(=O)c2ccccc2S1(=O)=O	–	·	–	·	–	–	·
Cc1ccsc1C(=O)OCC(=O)Nc1ccc(Cl)cn1	–	·	–	·	–	78	48
CCN(Cc1ccccc1)C(=O)Cn1c(=O)n(CC(=O)NCc2ccco2)c(=O)c2sccc21	–	–	–	–	–	–	·
COc1ccc(Nc2nnc(SC(C(=O)Nc3cc(C)ccc3C)c3ccccc3)s2)cc1 (configuration not stated)	–	–	–	–	–	–	·
Cc1ccc(C(=O)OCC(=O)N2CCc3ccccc32)cc1	–	–	–	–	–	63	63
CN(C)S(=O)(=O)c1cccc(NC(=O)COC(=O)/C=C/c2ccc3c(c2)OCO3)c1	–	–	–	–	–	74	62
